In ChEMBL document CHEMBL3596088, “Deepening the Topology of the Translocator Protein Binding Site by Novel N,N-Dialkyl-2-arylindol-3-ylglyoxylamides” (J Med Chem, 2015):
pKi: −log10 of the molar value.

What was measured:
[1] = biological target: Translocator protein (Rattus norvegicus, UniProt P16257); assay: Inhibition of [3H]PK11195 binding to TSPO in rat kidney mitochondrial membranes; type: cell membranes
[2] = species on record: Rattus norvegicus; assay: Inhibition of [3H]flumazenil binding to benzodiazepine receptor in rat cerebral cortex membranes at 10 uM incubated for 90 mins; type: cell membranes; conditions: Membrane
Method in brief: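 Crude rat cerebral cortex membrane fraction from differential centrifugation, washed to remove endogenous GABA. Incubated with 0.4 nM [3H]Ro15-1788 (flumazenil) for 90 min at 0 °C in 50 mM Tris-citrate, pH 7.4. Test compound at 10 μM; result given as percent inhibition of binding.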

Translocator protein, sequence (P16257 whole entry, looked up): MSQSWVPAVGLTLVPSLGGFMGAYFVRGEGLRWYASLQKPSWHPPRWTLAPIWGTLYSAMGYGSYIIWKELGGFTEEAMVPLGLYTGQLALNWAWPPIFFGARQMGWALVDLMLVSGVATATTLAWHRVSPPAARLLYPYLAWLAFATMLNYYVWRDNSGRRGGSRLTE

Compound	pKi [1]	inhibition [2] [%]
CCCCCCN(CCCCCC)C(=O)C(=O)c1c(-c2ccc(OC)cc2)[nH]c2ccccc12	8.40	0
CCCCN(CCCC)C(=O)C(=O)c1c(-c2ccc(C(=O)O)cc2)[nH]c2ccccc12	6.39	0
CCCN(CCC)C(=O)C(=O)c1c(-c2ccc(OC)cc2)[nH]c2ccccc12	8.24	0
CCCN(CCC)C(=O)C(=O)c1c(-c2ccsc2)[nH]c2ccccc12	8.92	0
CCCCN(CCCC)C(=O)C(=O)c1c(-c2ccsc2)[nH]c2ccccc12	8.55	0
CCCCCCN(CCCCCC)C(=O)C(=O)c1c(-c2ccc(C(=O)OC)cc2)[nH]c2ccccc12	8.48	0
CCCN(CCC)C(=O)C(=O)c1c(-c2ccc(O)cc2)[nH]c2ccccc12	7.79	0
CCCN(CCC)C(=O)C(=O)c1c(-c2ccc3ccccc3c2)[nH]c2ccccc12		0
CCCCCCN(CCCCCC)C(=O)C(=O)c1c(-c2ccc3ccccc3c2)[nH]c2ccccc12	9.28	0
CCCCN(CC)C(=O)C(=O)c1c(-c2ccc3ccccc3c2)[nH]c2ccccc12	9.29	0
CCCCCCN(CCCCCC)C(=O)C(=O)c1c(-c2ccc(O)cc2)[nH]c2ccccc12	8.20	0
CCCCCCN(CCCCCC)C(=O)C(=O)c1c(-c2ccc(-c3ccccc3)cc2)[nH]c2ccccc12	8.74	0
CN1C(=O)CN=C(c2ccc(Cl)cc2)c2cc(Cl)ccc21		0
CCCCN(CCCC)C(=O)C(=O)c1c(-c2ccc(N)cc2)[nH]c2ccccc12	6.88	0
CCCCN(CCCC)C(=O)C(=O)c1c(-c2ccc3ccccc3c2)[nH]c2ccccc12	9.27	0
CCN(Cc1ccccc1)C(=O)C(=O)c1c(-c2ccc3ccccc3c2)[nH]c2ccccc12	9.29	0
CCC(C)N(C)C(=O)c1cc2ccccc2c(-c2ccccc2Cl)n1 (configuration not stated)		0
CCCN(CCC)C(=O)C(=O)c1c(-c2ccc(N)cc2)[nH]c2ccccc12	7.35	0
CCCCN(CCCC)C(=O)C(=O)c1c(-c2ccc(OC)cc2)[nH]c2ccccc12	7.69	0
CCCCCCN(CCCCCC)C(=O)C(=O)c1c(-c2ccsc2)[nH]c2ccccc12	9.05	0
CCCN(CCC)C(=O)C(=O)c1c(-c2ccc(C(=O)O)cc2)[nH]c2ccccc12	6.46	0
CCCCN(CCCC)C(=O)C(=O)c1c(-c2ccc(O)cc2)[nH]c2ccccc12	7.59	0
CCCCCN(C)C(=O)C(=O)c1c(-c2ccc3ccccc3c2)[nH]c2ccccc12	9.43	0
CCCCCCN(CCCCCC)C(=O)C(=O)c1c(-c2ccc(C(=O)O)cc2)[nH]c2ccccc12	6.74	0
CCCN(CCC)C(=O)C(=O)c1c(-c2ccc(-c3ccccc3)cc2)[nH]c2ccccc12	9.28	0
CCCN(CCC)C(=O)C(=O)c1c(-c2ccc(C(=O)OC)cc2)[nH]c2ccccc12	8.51	0
CCCCCCN(CCCCCC)C(=O)C(=O)c1c(-c2ccc(N)cc2)[nH]c2ccccc12	8.38	0
CCCCN(CCCC)C(=O)C(=O)c1c(-c2ccc(-c3ccccc3)cc2)[nH]c2ccccc12	8.26	0
CCCCN(C)C(=O)C(=O)c1c(-c2ccc3ccccc3c2)[nH]c2ccccc12	9.25	0
CCCCN(CCCC)C(=O)C(=O)c1c(-c2ccc(C(=O)OC)cc2)[nH]c2ccccc12	8.57	0
